Where “and” joins values, the source holds several entries; their conditions need not be identical. Identical values can stand only once.

Series [1] relates to Canis familiaris. As to the kind of experiment: Oral diuretic activity was evaluated by measuring Na+ excretion in dog at 0.312 mg/kg after ip administration. The series is classed as ADME, organism-based, Canis lupus familiaris, Urine. Further details: dose 0.312 mg/kg, route intraperitoneal. The settings on record: in vivo. A digest of the protocol: (§1)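 Spontaneous urine was pooled with bladder urine collected by catheterization at 6 h. Volume was measured and Na+, K+ and Cl− were determined by standard methods. Values are geometric means.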

The test system of series [2] is Canis familiaris. As to the kind of experiment: Oral diuretic activity was evaluated by measuring Na+ excretion in dog at 0.625 mg/kg after ip administration. The settings on record: in vivo. Details: dose 0.625 mg/kg, route intraperitoneal. It is filed as ADME, organism-based, Canis lupus familiaris, Urine. A digest of the protocol:
as §1

For series [3], the system named is Canis familiaris. Nature of the series: Oral diuretic activity was evaluated by measuring Na+ excretion in dog at 2 mg/kg after […]. It is filed as ADME, organism-based, Canis lupus familiaris, Urine. Details: dose 2 mg/kg. Particulars: in vivo. A digest of the protocol:
(§2)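 Dogs; spontaneous urine was pooled with bladder urine drained by catheter at the end of 6 h. Urine volume was measured, and aliquots were assayed for Na+, K+ and Cl− by standard methods. Values are geometric means, expressed as mequiv over 0–6 h.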

Series [4] has as its system Canis familiaris. Nature of the series: Oral diuretic activity was evaluated by measuring K+ excretion in dog at 5 mg/kg after ip administration. The series is classed as ADME, organism-based, Canis lupus familiaris, Urine. Particulars: in vivo. Further details: dose 5 mg/kg, route intraperitoneal. The method, boiled down:
as §1

Series [5] relates to Canis familiaris. As to the kind of experiment: Oral diuretic activity was evaluated by measuring Na+ excretion in dog at 5 mg/kg after ip administration. It is filed as ADME, organism-based, Canis lupus familiaris, Urine. Details: dose 5 mg/kg. Particulars: in vivo. The method, boiled down: as §2
The test system of series [6] is Canis familiaris. As to the kind of experiment: Oral diuretic activity was evaluated by measuring K+ excretion in dog at 2 mg/kg after ip administration. The series is classed as ADME, organism-based, Canis lupus familiaris, Urine. Details: dose 2 mg/kg, route intraperitoneal. The settings on record: in vivo. The method, boiled down: as §1
For series [7], the system named is Canis familiaris. As to the kind of experiment: Oral diuretic activity was evaluated by measuring K+ excretion in dog at 0.312 mg/kg after ip administration. It is filed as ADME, organism-based, Canis lupus familiaris, Urine. Further details: dose 0.312 mg/kg, route intraperitoneal. The settings on record: in vivo.
The subject of series [8] is Canis familiaris. Nature of the series: Oral diuretic activity was evaluated by measuring K+ excretion in dog at 0.625 mg/kg after […]. It is filed as ADME, organism-based, Canis lupus familiaris, Urine. Details: dose 0.625 mg/kg. The settings on record: in vivo. The method, boiled down: as §1
Series [9] concerns Rattus norvegicus. Nature of the series: Compound administered orally was evaluated for salidiuretic activity measured as sodium ion excretion in Rat. It is filed as ADME, organism-based, Urine. Particulars: in vivo, po. The method, boiled down:
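Female Charles-River rats (150–170 g), overnight on sugar diet with water ad libitum. Compound dissolved in DMF, diluted with water containing Tween 80 (final 4% DMF), given po in 5.0 mL; concurrent vehicle placebo. Three rats per metabolism cage; 0–5 h urine analysed for Na+, K+, Cl-. Values: mequiv × 100 per cage, geometric means of three cages per dose; scored 0–6 by Na+.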

In series [10] the test system is Canis familiaris. Nature of the series: Oral diuretic activity was evaluated by measuring Cl- excretion in dog at 5 mg/kg after ip administration. The series is classed as ADME, organism-based, Canis lupus familiaris, Urine. Further details: dose 5 mg/kg, route intraperitoneal. The settings on record: in vivo.
Series [11] concerns Canis familiaris. As to the kind of experiment: Compound administered intravenously was evaluated for salidiuretic activity measured as sodium ion excretion in Dog. The series is classed as ADME, organism-based, Canis lupus familiaris, Urine. Further details: unit not given beside the values. The settings on record: in vivo, iv. A digest of the protocol: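 Conditioned female mongrel dogs, postabsorptive, water-loaded (500 mL po) 1 h before sodium pentobarbital anesthesia (30 mg/kg iv). Bladder catheter; creatinine 4 g sc; phosphate–mannitol buffer pH 7.4 infused (3.0 mL/min) throughout. […] Urine Na+ measured; response scored 0–6.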

For series [12], the system named is Rattus norvegicus. As to the kind of experiment: Oral diuretic activity was evaluated by measuring Cl- excretion in Rat at 27 mg/kg after ip administration. Details: dose 27 mg/kg, route intraperitoneal. The series is classed as ADME, organism-based, Urine. The settings on record: in vivo.
Series [13] has as its system Rattus norvegicus. As to the kind of experiment: Oral diuretic activity was evaluated by measuring Cl- excretion in Rat at 3 mg/kg after ip administration. The series is classed as ADME, organism-based, Urine. The settings on record: in vivo. Details: dose 3 mg/kg, route intraperitoneal.
Series [14] relates to Rattus norvegicus. As to the kind of experiment: Oral diuretic activity was evaluated by measuring Cl- excretion in Rat at 81 mg/kg after ip administration. It is filed as ADME, organism-based, Urine. Details: dose 81 mg/kg, route intraperitoneal. The settings on record: in vivo.
For series [15], the system named is Canis familiaris. As to the kind of experiment: Oral diuretic activity was evaluated by measuring Cl- excretion in dog at 0.312 mg/kg after ip administration. Further details: dose 0.312 mg/kg, route intraperitoneal. It is filed as ADME, organism-based, Canis lupus familiaris, Urine. Particulars: in vivo.
For series [16], the system named is Canis familiaris. Nature of the series: Oral diuretic activity was evaluated by measuring Cl- excretion in dog at 0.625 mg/kg after ip administration. It is filed as ADME, organism-based, Canis lupus familiaris, Urine. Details: dose 0.625 mg/kg, route intraperitoneal. Particulars: in vivo.
Series [17] deals with Canis familiaris. As to the kind of experiment: Oral diuretic activity was evaluated by measuring Cl- excretion in dog at 2 mg/kg after ip administration. The settings on record: in vivo. The series is classed as ADME, organism-based, Canis lupus familiaris, Urine. Further details: dose 2 mg/kg, route intraperitoneal.
The species entered for series [18] is Rattus norvegicus. Nature of the series: Time taken for the decrease in arterial pressure was measured. The series is classed as functional, Artery.
The subject of series [19] is Rattus norvegicus. As to the kind of experiment: Maximum fall in mean arterial blood pressure was measured in SH rats when compound was administered at 0.078 mg/kg perorally. The settings on record: route oral. The series is classed as functional.
Series [20] relates to Rattus norvegicus. As to the kind of experiment: Maximum fall in mean arterial blood pressure was measured in SH rats when compound was administered at 0.312 mg/kg perorally. It is filed as functional. The settings on record: route oral.
The subject of series [21] is Rattus norvegicus. Nature of the series: Maximum fall in mean arterial blood pressure was measured in SH rats when compound was administered at […] mg/kg perorally. The series is classed as functional. The settings on record: route oral.
Series [22] concerns Rattus norvegicus. As to the kind of experiment: Oral diuretic activity was evaluated by measuring K+ excretion in Rat at 3 mg/kg after po administration. The settings on record: in vivo.

`CC(C)(C)c1cc(I)c(O)c(CN)c1.Cl`: the Diuretic activity is 13.76 in the series on Canis familiaris [1]; 22.3 with Canis familiaris [2]; 44.9 in the series with Canis familiaris [3]; 9.9 in the series on Canis familiaris [4]; 56.8 in the series with Canis familiaris [5]; 9.3 with Canis familiaris [6]. The Diuretic activity with Canis familiaris [7] is on record as 4.34; in the series with Canis familiaris [8], 5.1; with Rattus norvegicus [9], 6; with Canis familiaris [10], 69.6; in the series with Canis familiaris [11], 6; with Rattus norvegicus [12] it was 4.35. For the same molecule, the Diuretic activity in the series on Rattus norvegicus [13] stood at 2.11; in the series with Rattus norvegicus [14] it was 4.89; in the series with Canis familiaris [15], 19.28; with Canis familiaris [16] it was 30.3; with Canis familiaris [17], 57; with Rattus norvegicus [22], 0.51. In the series listed under Rattus norvegicus [18], the Duration was 18 h and >24 h. For the same molecule, the MAP in the series with Rattus norvegicus [19] is 16 mmHg; with Rattus norvegicus [20], 26 mmHg; in the series on Rattus norvegicus [21] it was 38 mmHg.

The values above are taken from ChEMBL document CHEMBL1121573, “2-(Aminomethyl)phenols, a new class of saluretic agents. 1. Effects of nuclear substitution” (J Med Chem, 1980).
